Experiments:
[1] = organism: Rattus norvegicus; assay: Minimum effective dose producing a 40-60% decrease in serum TLDL cholesterol in rats relative to vehicle -treated controls; format: functional; conditions: read-out: MED
[2] = molecular target: T1, Peroxisome proliferator-activated receptor gamma (Mus musculus, UniProt P37238); assay: Compound was tested for its agonist activity against murine Peroxisome proliferator activated receptor gamma-Gal4 chimeric receptor in transfected CV-1 cells; format: functional, cell-based
T1 sequence (P37238 whole entry): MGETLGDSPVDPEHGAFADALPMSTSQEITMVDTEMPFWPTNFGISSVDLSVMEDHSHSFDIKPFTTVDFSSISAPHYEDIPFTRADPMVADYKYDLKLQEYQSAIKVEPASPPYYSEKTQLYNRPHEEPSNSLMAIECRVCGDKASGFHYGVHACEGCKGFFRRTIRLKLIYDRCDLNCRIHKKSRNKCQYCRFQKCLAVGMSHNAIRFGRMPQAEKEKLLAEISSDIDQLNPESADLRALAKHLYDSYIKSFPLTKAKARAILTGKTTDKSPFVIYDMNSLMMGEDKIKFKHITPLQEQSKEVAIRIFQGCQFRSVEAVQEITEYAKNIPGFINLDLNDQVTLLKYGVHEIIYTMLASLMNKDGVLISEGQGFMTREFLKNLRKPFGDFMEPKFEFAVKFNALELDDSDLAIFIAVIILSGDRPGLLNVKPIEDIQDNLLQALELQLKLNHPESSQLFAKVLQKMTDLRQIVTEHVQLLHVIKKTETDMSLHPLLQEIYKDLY

[3] = molecular target: T2, Peroxisome proliferator-activated receptor alpha (Mus musculus, UniProt P23204); assay: Compound was tested for its agonist activity against murine Peroxisome proliferator activated receptor alpha-Gal4 chimeric receptor transfected CV-1 cells; format: functional, cell-based
T2 sequence (P23204 whole entry): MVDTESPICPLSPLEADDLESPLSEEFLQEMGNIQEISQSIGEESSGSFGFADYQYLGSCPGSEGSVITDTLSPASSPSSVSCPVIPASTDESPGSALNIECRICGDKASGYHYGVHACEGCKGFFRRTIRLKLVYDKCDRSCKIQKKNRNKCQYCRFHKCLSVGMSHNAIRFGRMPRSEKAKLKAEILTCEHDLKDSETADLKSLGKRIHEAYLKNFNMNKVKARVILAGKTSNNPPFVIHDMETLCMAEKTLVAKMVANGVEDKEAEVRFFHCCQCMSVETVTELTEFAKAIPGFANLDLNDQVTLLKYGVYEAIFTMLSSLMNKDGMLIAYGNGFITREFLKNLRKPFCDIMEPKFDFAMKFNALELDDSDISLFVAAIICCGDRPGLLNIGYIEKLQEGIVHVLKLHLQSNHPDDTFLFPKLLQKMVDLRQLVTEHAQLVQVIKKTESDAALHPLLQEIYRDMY
Outline: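 PPAR-GAL4 chimeric receptor transiently transfected into CV-1 cells; reporter activity read after compound exposure, with concentrations tested up to 300 µM.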

[4] = molecular target: T3, Peroxisome proliferator-activated receptor delta (Homo sapiens, UniProt Q03181); assay: Compound was tested for agonist activity on human Peroxisome proliferator activated receptor delta-GAL4 chimeric receptor in transfected CV-1 cells; format: functional, cell-based
T3 sequence (Q03181 whole entry): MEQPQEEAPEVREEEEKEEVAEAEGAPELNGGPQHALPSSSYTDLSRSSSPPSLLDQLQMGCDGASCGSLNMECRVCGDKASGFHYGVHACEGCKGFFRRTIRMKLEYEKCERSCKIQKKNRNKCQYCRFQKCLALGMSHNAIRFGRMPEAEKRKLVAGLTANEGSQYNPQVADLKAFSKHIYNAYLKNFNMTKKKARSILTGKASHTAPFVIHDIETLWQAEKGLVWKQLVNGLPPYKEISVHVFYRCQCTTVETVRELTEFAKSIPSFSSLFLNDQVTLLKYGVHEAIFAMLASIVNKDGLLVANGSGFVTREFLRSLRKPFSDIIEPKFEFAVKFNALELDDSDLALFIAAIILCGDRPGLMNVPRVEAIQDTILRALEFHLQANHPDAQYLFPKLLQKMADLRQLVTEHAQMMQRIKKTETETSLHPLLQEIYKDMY

[5] = molecular target: T4, Peroxisome proliferator-activated receptor delta (Mus musculus, UniProt P35396); assay: Compound was tested for its agonist activity against murine Peroxisome proliferator activated receptor delta-GAL4 chimeric receptor in transfected CV-1 cells; format: functional, cell-based
T4 sequence (P35396 whole entry): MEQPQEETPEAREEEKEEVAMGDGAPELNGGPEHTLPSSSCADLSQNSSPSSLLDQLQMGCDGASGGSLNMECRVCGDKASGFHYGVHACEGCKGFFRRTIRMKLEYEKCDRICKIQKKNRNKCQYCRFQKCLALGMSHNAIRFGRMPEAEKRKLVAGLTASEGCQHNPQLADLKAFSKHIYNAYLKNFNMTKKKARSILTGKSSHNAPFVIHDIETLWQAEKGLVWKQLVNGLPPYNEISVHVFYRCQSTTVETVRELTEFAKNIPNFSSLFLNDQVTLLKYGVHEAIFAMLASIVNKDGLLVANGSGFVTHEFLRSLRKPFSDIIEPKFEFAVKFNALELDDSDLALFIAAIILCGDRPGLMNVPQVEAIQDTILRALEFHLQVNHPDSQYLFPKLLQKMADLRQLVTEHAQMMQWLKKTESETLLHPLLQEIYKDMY

[6] = molecular target: T5, Peroxisome proliferator-activated receptor gamma (Homo sapiens, UniProt P37231)
T5 sequence (P37231 whole entry): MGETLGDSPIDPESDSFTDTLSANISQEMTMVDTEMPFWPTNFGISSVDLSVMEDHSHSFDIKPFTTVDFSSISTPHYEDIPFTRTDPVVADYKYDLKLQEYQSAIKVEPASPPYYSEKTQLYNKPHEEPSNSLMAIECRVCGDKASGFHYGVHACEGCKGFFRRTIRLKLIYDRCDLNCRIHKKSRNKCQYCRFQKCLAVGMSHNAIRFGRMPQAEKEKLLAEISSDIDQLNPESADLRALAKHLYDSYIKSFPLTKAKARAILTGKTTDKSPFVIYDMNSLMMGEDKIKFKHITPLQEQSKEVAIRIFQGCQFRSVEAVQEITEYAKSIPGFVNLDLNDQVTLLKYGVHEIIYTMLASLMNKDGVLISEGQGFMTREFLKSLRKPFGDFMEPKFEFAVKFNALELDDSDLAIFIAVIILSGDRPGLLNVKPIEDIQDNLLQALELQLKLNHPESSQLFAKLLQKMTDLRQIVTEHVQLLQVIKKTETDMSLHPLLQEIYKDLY

[7] = molecular target: T6, Peroxisome proliferator-activated receptor alpha (Homo sapiens, UniProt Q07869)
T6 sequence (Q07869 whole entry): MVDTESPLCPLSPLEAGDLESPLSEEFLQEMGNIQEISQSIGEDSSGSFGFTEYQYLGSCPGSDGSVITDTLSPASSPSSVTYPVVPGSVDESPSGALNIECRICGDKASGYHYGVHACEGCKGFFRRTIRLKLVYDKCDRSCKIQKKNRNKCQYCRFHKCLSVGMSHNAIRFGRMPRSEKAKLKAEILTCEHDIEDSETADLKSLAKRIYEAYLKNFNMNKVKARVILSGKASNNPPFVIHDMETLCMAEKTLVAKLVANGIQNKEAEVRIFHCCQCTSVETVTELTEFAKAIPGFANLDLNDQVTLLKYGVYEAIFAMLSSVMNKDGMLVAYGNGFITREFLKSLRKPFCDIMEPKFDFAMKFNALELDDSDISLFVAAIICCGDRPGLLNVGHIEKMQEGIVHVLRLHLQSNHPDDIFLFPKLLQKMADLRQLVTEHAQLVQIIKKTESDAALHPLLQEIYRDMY

[8] = molecular target: T4, Peroxisome proliferator-activated receptor delta; assay: Compound was tested for its agonist activity against murine Peroxisome proliferator activated receptor delta-GAL4 chimeric receptor in transfected CV-1 cells; IA = Inactive; format: functional, cell-based
[9] = molecular target: T3, Peroxisome proliferator-activated receptor delta; assay: Compound was tested for agonist activity on human Peroxisome proliferator activated receptor delta-GAL4 chimeric receptor in transfected CV-1 cells; IA = Inactive; format: functional, cell-based

Structure (SMILES)	minimal effective dose [1] [mg/kg]	EC50 [2] [nM]	EC50 [3] [nM]	EC50 [4] [nM]	EC50 [5] [µM]	EC50 [6] [nM]	EC50 [7] [nM]	EC50 [8]	EC50 [9]
CC(C)(Oc1ccc(CCN(C(=O)Nc2ccc(F)cc2F)C2CCCCCC2)cc1)C(=O)O	1	12	120	790	1.4	6	–	–	–
CCCCCCCN(CCc1ccc(OC(C)(C)C(=O)O)cc1)C(=O)Nc1ccc(F)cc1F	0.1	400	10	–	3.2	200	790	–	–
CC(C)(Oc1ccc(CCN(CCCCCC2CCCCC2)C(=O)Nc2ccc(F)cc2)cc1)C(=O)O	1	1000	53	–	23	1600	150	–	–
CCCCCCCN(CCc1ccc(OC(C)(C)C(=O)O)cc1)C(=O)Nc1ccc(F)cc1	0.1	870	33	3100	5.5	280	410	–	–
CC(C)(Oc1ccc(CCNC(=O)c2ccc(Cl)cc2)cc1)C(=O)O [BEZAFIBRATE]	50	55000	90000	20000	110	60000	–	–	–
CC(C)(Oc1ccc(Cl)cc1)C(=O)O [CLOFIBRIC ACID]	–	> 300000	50000	–	–	> 300000	55000	Not Active	Not Active
CC(C)(Oc1ccc(C(=O)c2ccc(Cl)cc2)cc1)C(=O)O [FENOFIBRIC ACID]	50	250000	–	–	–	–	–	Not Active	Not Active
CCCCCCCN(CCc1ccc(SC(C)(C)C(=O)O)cc1)C(=O)Nc1ccc(F)cc1F [GSK-9578]	0.2	1500	5	1400	2.6	–	–	–	–

— ChEMBL document CHEMBL1132388, “A ureido-thioisobutyric acid (GW9578) is a subtype-selective PPARalpha agonist with potent lipid-lowering activity” (J Med Chem, 1999)
